ChEMBL document CHEMBL3576809, “Thiasporines A-C, thiazine and thiazole derivatives from a marine-derived Actinomycetospora chlora” (J Nat Prod, 2015)
Activity calls are given as the source filed them. No cut-off for these calls is given here.

Tests used:
Assay type in all cases: functional, cell-based
HCC366 [1] = assay: Cytotoxicity against human HCC366 cells assessed as cell viability at 0.001 to 50 uM after 96 hrs by Cell Titer Glo assay
In short: (§1)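 Cells grown in RPMI/L-glutamine with 1000 U/mL penicillin, 1 mg/mL streptomycin and 5% FBS at 37 °C, 5% CO2, then plated in 384-well plates overnight. Compounds in DMSO were added at final 50 μM to 1 nM (0.5% DMSO final) for 96 h. CellTiter-Glo (1:2 in medium) was added, 10 min at room temperature, and luminescence normalized to DMSO-only wells.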

NCI-H2122 [2] = assay: Cytotoxicity against human NCI-H2122 cells assessed as cell viability at 0.001 to 50 uM after 96 hrs by Cell Titer Glo assay; in short: as §1
A549 [3] = assay: Cytotoxicity against human A549 cells assessed as cell viability at 0.001 to 50 uM after 96 hrs by Cell Titer Glo assay; in short: as §1
HCC44 [4] = assay: Cytotoxicity against human HCC44 cells assessed as cell viability at 0.001 to 50 uM after 96 hrs by Cell Titer Glo assay; in short: as §1
HCC366 [5] = assay: Cytotoxicity against human HCC366 cells assessed as cell viability up to 24 uM after 96 hrs by Cell Titer Glo assay
In short: (§2)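 NSCLC lines were kept in RPMI/L-glutamine with penicillin, streptomycin and 5% FBS (37 °C, 5% CO2) and seeded in 384-well plates overnight. DMSO-dissolved compounds were added (final DMSO 0.5%) and incubated 96 h. Viability was read as CellTiter-Glo luminescence after 10 min at room temperature and normalized to untreated cell-plus-DMSO wells.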

A549 [6] = assay: Cytotoxicity against human A549 cells assessed as cell viability up to 24 uM after 96 hrs by Cell Titer Glo assay; in short: as §2
HCC44 [7] = assay: Cytotoxicity against human HCC44 cells assessed as cell viability up to 24 uM after 96 hrs by Cell Titer Glo assay; in short: as §2
NCI-H2122 [8] = assay: Cytotoxicity against human NCI-H2122 cells assessed as cell viability after 96 hrs by Cell Titer Glo assay; settings: NCI-H2122, 96 h; in short: as §2

Structure (SMILES) | Activity (HCC366 [1]) | Activity (NCI-H2122 [2]) | Activity (A549 [3]) | Activity (HCC44 [4]) | Activity (HCC366 [5]) | Activity (A549 [6]) | Activity (HCC44 [7]) | IC50 (NCI-H2122 [8]) [µM]
CNc1ccccc1-c1nc(C(=O)OC)cs1 | inactive | inactive | inactive | inactive | – | – | – | –
Nc1ccccc1-c1nc(=O)c(O)cs1 | – | – | – | – | inactive | inactive | inactive | 5.4
CNc1ccccc1-c1nc(C(=O)O)cs1 | inactive | inactive | inactive | inactive | – | – | – | –
